The values that follow come from ChEMBL document CHEMBL1145030, “Novel pyrazolo[3,4-d]pyrimidine-based inhibitors of Staphlococcus aureus DNA polymerase III: design, synthesis, and biological evaluation” (J Med Chem, 2003).

One test deals with Bacillus subtilis. Description: Antibacterial activity against Bacillus subtilis. Type of test: functional. The method, boiled down: (§1)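 Broth microdilution MIC against B. subtilis F2, E. faecium RLA-1, S. aureus MB2865 and S. pneumoniae MCL5350. Compounds were DMSO stocks, serially 2-fold diluted from 100 μM final, at 5% final DMSO, with a DMSO vehicle control. Wells were inoculated from cultures diluted in PBS and incubated overnight at 37 °C. MIC was scored visually as the lowest concentration preventing growth.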

The subject of test [1] is Nucleic Acid. In words: Inhibitory activity against DNA polymerase III (DNA pol III) of Staphylococcus aureus at a concentration of 500 uM. Type of test: nucleic-acid assay. Put shortly:
(§2)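 S. aureus pol III was PCR-cloned into pET15, expressed in BL21 (1 mM IPTG), and purified on HiTrapQ then HiTrap Blue. Enzyme-started, it ran 30 min at 30 °C and was stopped with cold TCA/NaPPi. Incorporation was read by filter capture and scintillation counting.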

The test system of a further test is Streptococcus pneumoniae. Description: Antibacterial activity against Streptococcus pneumoniae. It is filed as functional. The method, boiled down: as §1
Test [2] relates to Nucleic Acid. Description: Inhibitory activity against DNA polymerase III (DNA pol III) of Staphylococcus aureus. It is filed as nucleic-acid assay. Put shortly:
as §2

Another test has as its system Staphylococcus aureus. In words: Antibacterial activity against Staphylococcus aureus. It is filed as functional. The method, boiled down:
as §1

The next test relates to Enterococcus faecium. Description: Antibacterial activity against Enterococcus faecium. It is filed as functional. The method, boiled down:
as §1

For test [3], the system named is Nucleic Acid. Description: Inhibitory activity against DNA polymerase III (DNA pol III) of Staphylococcus aureus at a concentration of 500 uM; NA means Inactive. Type of test: nucleic-acid assay. The method, boiled down: as §2

Each structure is given as a SMILES string. Converted amounts (≈) assume the structure as drawn. The source made the active and inactive calls. The calls are words filed in the database; no cut-off is given here.

With `Cc1ccc(Nc2nc(O)c3c[nH]nc3n2)cc1C`, the MIC in the test with Bacillus subtilis is 13 µg/mL (≈ 50.9 µM); in the test with Streptococcus pneumoniae it was 26 µg/mL (≈ 102 µM). The inhibition in the test with Nucleic Acid [1] turned out to be 36%.
In the case of `Cc1ccc(Nc2nc(O)c3c[nH]nc3n2)cc1I`, in the test with Nucleic Acid [2], the IC50 turned out to be 71 µM. The MIC in the test with Staphylococcus aureus was 9 µg/mL (≈ 24.5 µM); in the test on Bacillus subtilis, 9 µg/mL (≈ 24.5 µM); in the test with Enterococcus faecium it was 18 µg/mL (≈ 49 µM); with Streptococcus pneumoniae, 9 µg/mL (≈ 24.5 µM). The inhibition in the test on Nucleic Acid [1] was 86%.
In turn, `Cc1ccc(Nc2nc(O)c3c[nH]nc3n2)cc1Br` had an IC50 with Nucleic Acid [2] of 129 µM. In addition, the MIC was determined as 8 µg/mL (≈ 25 µM) against Staphylococcus aureus, 8 µg/mL (≈ 25 µM) in the test with Bacillus subtilis, 16 µg/mL (≈ 50 µM) against Enterococcus faecium and 8 µg/mL (≈ 25 µM) in the test on Streptococcus pneumoniae. The same molecule came in with an inhibition in the test on Nucleic Acid [1] of 69%.
For the molecule `Oc1[nH]c(NCc2cccc(C(F)(F)F)c2)nc2nncc1-2`, the NA result in the test on Nucleic Acid [3] is “inactive”.
Still for that read-out and setting: then `Oc1[nH]c(NCc2ccccc2Cl)nc2nncc1-2`, with “inactive”.
`Oc1[nH]c(NCc2ccc(F)c(Cl)c2)nc2nncc1-2`: the inhibition in the test with Nucleic Acid [1] was found to be 24%.
Turning to `Oc1[nH]c(NCc2ccccc2)nc2nncc1-2`, the inhibition with Nucleic Acid [1] was found to be 32%.
For the molecule `COc1cccc(CNc2nc(O)c3c[nH]nc3n2)c1`, in the test on Nucleic Acid [3], the NA result was “inactive”.
For `COc1ccc(CNc2nc(O)c3c[nH]nc3n2)cc1`, the inhibition in the test on Nucleic Acid [1] was 10%.
Turning to `Oc1[nH]c(NCc2ccc(Cl)c(Cl)c2)nc2nncc1-2`, the IC50 in the test with Nucleic Acid [2] was 108 µM. This molecule also showed an inhibition with Nucleic Acid [1] of 58%.
`Cc1ccc(CNc2nc(O)c3c[nH]nc3n2)c(C)c1` registered an inhibition in the test on Nucleic Acid [3] of 12%.
Regarding `CC(C)c1ccc(CNc2nc(O)c3c[nH]nc3n2)cc1`, the NA result in the test on Nucleic Acid [3] was “inactive”.
Turning to `Cc1ccc(Nc2nc(O)c3c[nH]nc3n2)cc1Cl`, in the test with Nucleic Acid [2], the IC50 is 214 µM. In addition, the MIC with Staphylococcus aureus came out at 14 µg/mL (≈ 50.8 µM); with Bacillus subtilis, 7 µg/mL (≈ 25.4 µM); in the test with Enterococcus faecium, 28 µg/mL (≈ 102 µM); against Streptococcus pneumoniae, 14 µg/mL (≈ 50.8 µM). In the test with Nucleic Acid [1], this molecule yielded an inhibition of 62%.
The molecule `CCc1cc(Nc2nc(O)c3c[nH]nc3n2)ccc1C` showed an IC50 in the test on Nucleic Acid [2] of 68 µM. Also, the MIC against Staphylococcus aureus was found to be 27 µg/mL (≈ 100 µM); with Bacillus subtilis, 7 µg/mL (≈ 26 µM); against Enterococcus faecium, 13 µg/mL (≈ 48.3 µM); in the test with Streptococcus pneumoniae, 13 µg/mL (≈ 48.3 µM). The same molecule gave an inhibition in the test on Nucleic Acid [1] of 88%.
In turn, `Oc1[nH]c(NCc2ccc(Br)cc2)nc2nncc1-2` registered an inhibition in the test with Nucleic Acid [1] of 23%.
